Published values gathered from unrelated publications.
Target: Serine/threonine-protein kinase PLK4 (PLK4, Homo sapiens, UniProt O00444)
Residues used in one study (O00444 1-970): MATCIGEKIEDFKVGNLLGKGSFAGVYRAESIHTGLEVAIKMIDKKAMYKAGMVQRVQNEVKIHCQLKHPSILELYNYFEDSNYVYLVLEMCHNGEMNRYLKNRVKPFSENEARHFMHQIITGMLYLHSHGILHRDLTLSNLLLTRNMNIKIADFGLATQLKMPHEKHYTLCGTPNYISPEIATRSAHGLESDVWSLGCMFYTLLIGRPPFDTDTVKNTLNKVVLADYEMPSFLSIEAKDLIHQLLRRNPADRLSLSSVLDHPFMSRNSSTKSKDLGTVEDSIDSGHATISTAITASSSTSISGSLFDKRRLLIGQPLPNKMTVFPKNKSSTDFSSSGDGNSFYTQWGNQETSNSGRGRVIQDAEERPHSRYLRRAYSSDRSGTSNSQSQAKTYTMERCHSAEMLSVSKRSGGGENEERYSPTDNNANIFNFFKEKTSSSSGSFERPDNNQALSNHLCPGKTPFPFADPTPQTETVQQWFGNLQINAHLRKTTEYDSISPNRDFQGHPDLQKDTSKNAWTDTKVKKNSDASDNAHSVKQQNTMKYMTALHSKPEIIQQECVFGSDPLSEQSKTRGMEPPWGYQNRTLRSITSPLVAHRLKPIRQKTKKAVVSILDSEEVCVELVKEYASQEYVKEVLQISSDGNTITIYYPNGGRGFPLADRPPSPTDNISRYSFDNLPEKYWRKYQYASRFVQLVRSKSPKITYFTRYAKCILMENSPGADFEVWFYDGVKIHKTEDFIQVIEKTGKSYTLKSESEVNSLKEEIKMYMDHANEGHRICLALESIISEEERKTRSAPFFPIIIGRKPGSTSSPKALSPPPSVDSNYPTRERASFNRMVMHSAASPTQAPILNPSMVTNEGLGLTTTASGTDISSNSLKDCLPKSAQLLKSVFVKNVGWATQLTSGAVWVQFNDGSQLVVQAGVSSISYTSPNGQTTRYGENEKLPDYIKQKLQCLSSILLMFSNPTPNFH

The remaining binding of O=C(Nc1cccnn1)N1CC(C/C=C/c2cncc(Oc3ccc(C(F)(F)F)cn3)n2)C1 is reported as 98% (cell-free assay, competition with immobilised ligand; 1 µM).
COc1cc2nccc(Oc3ccc(NC(=O)Nc4ccc(F)cc4F)c(F)c3)c2cc1OC has a ΔTm of 5 to 10 °C (thermal stability, DSF; 10 µM).
With O=C(Nc1cnn(-c2csc(C(=O)NC3COC3)c2)c1)Nc1ccccc1Cl the remaining activity was 88.2% (enzyme activity, inhibitor; 5 µM).
With CC(C)(C)c1nc2c(s1)c1nc(N)ncc1c1ccc(NS(=O)(=O)c3c(F)cccc3F)c(F)c12 the remaining activity was 44% (enzyme activity, inhibitor, radiometric; 1 µM).
With Nc1ncnc2occ(-c3ccc(NC(=O)Nc4cc(C(F)(F)F)ccc4F)cc3)c12 the remaining signal was 0.55% (cell-free assay, inhibitor; 20 µM).
For Cc1ccc(C(=O)Nc2ccc(CN3CCN(C)CC3)c(C(F)(F)F)c2)cc1C#Cc1cnc2cccnn12, the remaining activity was 84% (enzyme activity, inhibitor; 23.5 nM).
With CC(C)(O)[C@H]1CC[C@H](Nc2ccc3ncc(-c4cccc(C(F)(F)F)c4)n3n2)CC1 the remaining activity was 101% (enzyme activity, inhibitor; 1 µM).
The remaining activity of CC(C)(C)c1nc(-c2cccc(NS(=O)(=O)c3c(F)cccc3F)c2F)c(-c2ccnc(N)n2)s1 is reported as 6% (enzyme activity, inhibitor, radiometric; 1 µM).
The inhibition of CN1CC(Oc2cnc(C#N)cc2-c2ccn3nc(NC(=O)C4CC4)cc3c2)C1 is reported as -5% (enzyme activity, inhibitor; 1 µM).
The remaining activity of COc1cc(Cl)c(C(=O)N[C@@H](CN[C@H]2CC[C@@H](N)CC2)Cc2ccc(C#N)cc2)cc1-c1ccc(CN[C@H](C)c2ccc(C)cc2)o1 is reported as 83% (enzyme activity, inhibitor; 1 µM).
For CN(C)c1ncnc(-c2ccc3nc(Nc4cc(CN5CCN(C(=O)CC(F)(F)F)CC5)ccn4)[nH]c3c2)c1Cl, the remaining binding was 76% (cell-free assay, competition with immobilised ligand; 1 µM).
For Cc1ccc(C(=O)NCc2ccsc2)cc1C#Cc1cn(C(C)C)c2ncnc(N)c12, the activity vs control was 75% (enzyme activity, inhibitor; 1 µM).
For Cc1sc(C(=O)NC2COC2)cc1-n1cc(NC(=O)Nc2c(F)cccc2Cl)cn1, the remaining activity was 100% (enzyme activity, inhibitor; 10 µM).
